Results as given in ChEMBL document CHEMBL4706666, “Targeting Cysteine Located Outside the Active Site: An Effective Strategy for Covalent ALKi Design” (J Med Chem, 2021).
Blank lines part the entries; values can stand above or below the molecule they belong to. Calls of active or inactive are those of the source. The calls are words filed in the database; no cut-off is given here.

What was measured:
[1] = tested on: NCI-H3122; assay: Antiproliferative activity against human NCI-H3122 cells assessed as reduction in cell viability incubated for 72 hrs by MTT assay; settings: NCI-H3122, 72 h
[2] = target: T1, ALK tyrosine kinase receptor (Homo sapiens, UniProt Q9UM73); assay: Inhibition of N-terminal GST tagged human ALK cytoplasmic domain (1058 to 1620 residues) expressed in Sf21 cells at 20 nM incubated for 10 mins by mobility shift assay
Target sequence in this assay (Q9UM73 19-1620 limits assumed): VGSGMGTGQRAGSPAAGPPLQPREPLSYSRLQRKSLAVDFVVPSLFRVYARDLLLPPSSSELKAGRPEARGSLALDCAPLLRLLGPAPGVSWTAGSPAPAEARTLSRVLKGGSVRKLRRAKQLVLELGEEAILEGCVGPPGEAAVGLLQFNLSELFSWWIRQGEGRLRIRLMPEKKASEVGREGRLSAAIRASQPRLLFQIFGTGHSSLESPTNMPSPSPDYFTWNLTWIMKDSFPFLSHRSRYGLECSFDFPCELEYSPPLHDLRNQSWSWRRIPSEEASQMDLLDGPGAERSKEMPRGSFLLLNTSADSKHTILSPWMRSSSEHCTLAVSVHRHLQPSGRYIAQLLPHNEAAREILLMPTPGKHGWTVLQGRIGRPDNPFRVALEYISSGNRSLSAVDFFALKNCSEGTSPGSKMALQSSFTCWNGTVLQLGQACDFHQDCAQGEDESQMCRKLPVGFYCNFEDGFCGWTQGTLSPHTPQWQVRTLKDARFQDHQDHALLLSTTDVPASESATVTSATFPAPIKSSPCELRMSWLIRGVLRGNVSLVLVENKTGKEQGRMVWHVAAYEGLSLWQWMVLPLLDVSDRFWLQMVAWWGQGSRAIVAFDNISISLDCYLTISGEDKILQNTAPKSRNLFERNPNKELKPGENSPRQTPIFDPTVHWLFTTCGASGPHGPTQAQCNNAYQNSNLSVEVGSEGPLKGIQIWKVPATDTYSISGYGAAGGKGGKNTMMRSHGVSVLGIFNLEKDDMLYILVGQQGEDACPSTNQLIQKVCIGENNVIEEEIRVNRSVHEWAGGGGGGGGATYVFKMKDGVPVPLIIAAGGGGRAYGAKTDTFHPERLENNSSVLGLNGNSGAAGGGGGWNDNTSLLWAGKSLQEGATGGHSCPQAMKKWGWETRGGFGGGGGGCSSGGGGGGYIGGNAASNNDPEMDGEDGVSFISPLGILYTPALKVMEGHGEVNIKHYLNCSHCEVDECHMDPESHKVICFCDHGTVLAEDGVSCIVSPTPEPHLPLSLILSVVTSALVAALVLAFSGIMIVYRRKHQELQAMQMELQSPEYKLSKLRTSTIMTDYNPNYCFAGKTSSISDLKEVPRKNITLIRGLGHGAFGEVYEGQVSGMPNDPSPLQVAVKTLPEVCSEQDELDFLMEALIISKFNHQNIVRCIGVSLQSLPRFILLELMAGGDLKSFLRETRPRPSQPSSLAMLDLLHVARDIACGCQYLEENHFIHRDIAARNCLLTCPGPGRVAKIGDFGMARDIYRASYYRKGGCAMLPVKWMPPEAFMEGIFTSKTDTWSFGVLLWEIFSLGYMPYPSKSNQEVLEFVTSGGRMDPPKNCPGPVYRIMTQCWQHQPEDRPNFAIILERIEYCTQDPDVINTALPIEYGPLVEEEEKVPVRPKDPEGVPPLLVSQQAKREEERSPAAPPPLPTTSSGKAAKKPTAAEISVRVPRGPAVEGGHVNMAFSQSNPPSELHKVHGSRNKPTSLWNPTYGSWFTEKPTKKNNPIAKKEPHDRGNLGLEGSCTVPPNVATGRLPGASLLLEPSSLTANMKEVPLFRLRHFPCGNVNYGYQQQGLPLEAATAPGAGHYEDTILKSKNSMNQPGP

[3] = target: T1, ALK tyrosine kinase receptor; assay: Inhibition of N-terminal GST tagged human ALK cytoplasmic domain (1058 to 1620 residues) expressed in Sf21 cells at 200 nM incubated for 10 mins by mobility shift assay
Target sequence in this assay (Q9UM73 19-1620 limits assumed): as above

[4] = tested on: L02; assay: Antiproliferative activity against human L02 cells assessed as reduction in cell viability at 5 uM incubated for 72 hrs by MTT assay relative to Ceritinib; type: cell-based; settings: l02, 72 h
In short: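 Normal human liver LO2 cells were grown at 37 °C, 5% CO₂ with 10% FBS and seeded at 2−5 × 10³ per well for 24 h. Compound was added at 5 μM for 72 h, followed by MTT for 1−4 h and absorbance read at 450 nm. Inhibition rate was taken from OD.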

[5] = target: T1, ALK tyrosine kinase receptor; assay: Inhibition of N-terminal GST tagged human ALK cytoplasmic domain (1058 to 1620 residues) expressed in Sf21 cells by mobility shift assay
In short: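 Wild-type ALK, kinase substrate and ATP at Km were combined with compound in kinase buffer and incubated 10 min at room temperature. Read-out was by mobility shift, and IC50 was derived by curve fitting.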
Target sequence in this assay (Q9UM73 whole entry, the tested form may be a part): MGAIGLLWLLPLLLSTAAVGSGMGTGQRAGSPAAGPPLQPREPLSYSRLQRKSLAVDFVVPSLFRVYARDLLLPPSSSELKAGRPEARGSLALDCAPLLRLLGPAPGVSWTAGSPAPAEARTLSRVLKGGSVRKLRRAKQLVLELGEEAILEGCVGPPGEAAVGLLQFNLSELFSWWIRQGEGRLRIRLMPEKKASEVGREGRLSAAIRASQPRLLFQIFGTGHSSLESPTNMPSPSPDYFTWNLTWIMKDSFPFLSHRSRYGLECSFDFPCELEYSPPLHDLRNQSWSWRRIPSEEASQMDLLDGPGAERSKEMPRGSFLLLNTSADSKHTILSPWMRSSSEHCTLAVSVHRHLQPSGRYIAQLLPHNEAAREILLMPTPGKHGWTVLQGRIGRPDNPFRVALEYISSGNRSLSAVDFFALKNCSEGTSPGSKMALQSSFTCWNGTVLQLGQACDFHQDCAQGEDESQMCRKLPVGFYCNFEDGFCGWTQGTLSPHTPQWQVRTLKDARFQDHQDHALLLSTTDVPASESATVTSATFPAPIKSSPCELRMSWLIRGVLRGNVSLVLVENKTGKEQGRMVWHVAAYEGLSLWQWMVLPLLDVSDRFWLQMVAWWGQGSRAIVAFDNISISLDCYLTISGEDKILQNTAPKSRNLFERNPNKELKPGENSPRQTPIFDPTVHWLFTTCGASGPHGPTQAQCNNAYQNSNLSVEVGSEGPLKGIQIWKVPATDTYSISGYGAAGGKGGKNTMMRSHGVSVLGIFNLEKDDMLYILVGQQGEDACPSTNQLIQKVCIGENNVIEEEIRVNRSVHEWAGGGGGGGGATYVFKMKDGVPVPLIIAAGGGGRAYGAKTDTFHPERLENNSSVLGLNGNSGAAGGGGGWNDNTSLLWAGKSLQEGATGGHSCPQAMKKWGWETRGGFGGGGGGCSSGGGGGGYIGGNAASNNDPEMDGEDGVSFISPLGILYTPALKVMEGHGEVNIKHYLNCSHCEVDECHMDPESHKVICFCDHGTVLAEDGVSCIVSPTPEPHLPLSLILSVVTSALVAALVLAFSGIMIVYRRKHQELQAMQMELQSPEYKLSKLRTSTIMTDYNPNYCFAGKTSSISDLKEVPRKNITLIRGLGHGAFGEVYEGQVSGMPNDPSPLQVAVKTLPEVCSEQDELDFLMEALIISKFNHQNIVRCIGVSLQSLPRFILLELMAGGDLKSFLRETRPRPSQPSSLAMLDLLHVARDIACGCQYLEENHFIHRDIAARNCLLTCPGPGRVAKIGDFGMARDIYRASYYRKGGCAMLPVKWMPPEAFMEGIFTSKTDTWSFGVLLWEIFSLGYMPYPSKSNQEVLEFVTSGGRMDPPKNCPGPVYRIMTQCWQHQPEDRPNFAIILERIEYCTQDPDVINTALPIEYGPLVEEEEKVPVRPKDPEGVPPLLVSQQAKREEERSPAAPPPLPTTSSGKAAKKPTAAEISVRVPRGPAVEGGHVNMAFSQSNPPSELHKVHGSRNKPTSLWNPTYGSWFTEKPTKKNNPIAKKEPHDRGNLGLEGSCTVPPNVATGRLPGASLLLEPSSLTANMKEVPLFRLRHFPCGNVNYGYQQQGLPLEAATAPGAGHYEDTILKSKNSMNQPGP

[6] = target: T2, Receptor-type tyrosine-protein kinase FLT3 (Homo sapiens, UniProt P36888); assay: Inhibition of FLT3 (unknown origin)
T2 sequence (P36888 whole entry): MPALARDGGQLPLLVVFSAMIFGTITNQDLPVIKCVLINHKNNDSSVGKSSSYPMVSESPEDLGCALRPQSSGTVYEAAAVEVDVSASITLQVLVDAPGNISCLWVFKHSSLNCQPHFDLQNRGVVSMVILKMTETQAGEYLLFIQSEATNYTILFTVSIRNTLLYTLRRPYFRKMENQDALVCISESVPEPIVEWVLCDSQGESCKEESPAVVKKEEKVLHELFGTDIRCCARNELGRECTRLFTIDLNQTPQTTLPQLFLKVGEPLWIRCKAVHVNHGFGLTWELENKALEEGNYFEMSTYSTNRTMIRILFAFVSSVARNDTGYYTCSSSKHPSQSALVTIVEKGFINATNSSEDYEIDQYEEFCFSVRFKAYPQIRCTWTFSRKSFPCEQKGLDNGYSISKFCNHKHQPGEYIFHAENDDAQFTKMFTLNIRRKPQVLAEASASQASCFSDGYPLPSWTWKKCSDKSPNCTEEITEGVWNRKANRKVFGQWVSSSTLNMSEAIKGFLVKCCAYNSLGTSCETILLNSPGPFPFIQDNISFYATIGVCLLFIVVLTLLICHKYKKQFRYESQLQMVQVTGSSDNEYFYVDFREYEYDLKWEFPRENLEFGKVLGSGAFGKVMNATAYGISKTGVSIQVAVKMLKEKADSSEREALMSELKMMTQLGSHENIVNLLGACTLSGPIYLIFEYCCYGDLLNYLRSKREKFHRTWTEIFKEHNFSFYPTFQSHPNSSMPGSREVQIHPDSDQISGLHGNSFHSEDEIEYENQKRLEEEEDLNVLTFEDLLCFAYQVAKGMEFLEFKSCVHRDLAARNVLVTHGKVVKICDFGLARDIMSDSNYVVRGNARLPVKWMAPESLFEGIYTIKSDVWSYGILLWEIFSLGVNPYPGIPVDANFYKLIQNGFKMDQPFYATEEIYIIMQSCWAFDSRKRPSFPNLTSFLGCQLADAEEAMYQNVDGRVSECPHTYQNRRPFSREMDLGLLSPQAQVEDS

[7] = target: Fibroblast growth factor receptor 2 (Homo sapiens, UniProt P21802); assay: Inhibition of FGFR2 (unknown origin)
Fibroblast growth factor receptor 2, sequence (P21802 whole entry): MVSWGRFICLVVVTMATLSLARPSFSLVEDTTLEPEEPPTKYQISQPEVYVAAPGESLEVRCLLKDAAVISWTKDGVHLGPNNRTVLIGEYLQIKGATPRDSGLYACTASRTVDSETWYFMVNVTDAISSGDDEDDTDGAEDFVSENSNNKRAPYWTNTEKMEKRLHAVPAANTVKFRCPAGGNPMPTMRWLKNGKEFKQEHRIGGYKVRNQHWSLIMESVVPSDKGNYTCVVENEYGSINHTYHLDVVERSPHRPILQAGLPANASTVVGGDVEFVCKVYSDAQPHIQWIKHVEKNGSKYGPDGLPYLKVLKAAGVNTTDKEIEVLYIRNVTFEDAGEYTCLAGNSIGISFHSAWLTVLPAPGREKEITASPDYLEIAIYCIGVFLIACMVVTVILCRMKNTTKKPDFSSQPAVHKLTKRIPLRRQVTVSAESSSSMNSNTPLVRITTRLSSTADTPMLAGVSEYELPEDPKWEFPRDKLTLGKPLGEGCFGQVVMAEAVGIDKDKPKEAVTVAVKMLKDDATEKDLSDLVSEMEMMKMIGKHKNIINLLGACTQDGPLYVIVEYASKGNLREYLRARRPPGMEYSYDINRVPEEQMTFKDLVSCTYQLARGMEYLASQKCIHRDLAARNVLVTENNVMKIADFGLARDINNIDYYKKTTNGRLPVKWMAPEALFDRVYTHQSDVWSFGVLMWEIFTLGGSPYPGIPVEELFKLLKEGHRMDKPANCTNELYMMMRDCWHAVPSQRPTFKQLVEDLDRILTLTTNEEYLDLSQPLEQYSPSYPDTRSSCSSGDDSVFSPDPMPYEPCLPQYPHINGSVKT

[8] = Binding affinity to L-cysteine assessed as molecular mass incubated for 8 hrs by LC-MS analysis
In short: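 L-cysteine incubated in water with a 5-fold molar excess of compound (or DMSO) for 8 h at 4 °C; reaction mixtures analysed by LC–MS on an ion trap mass spectrometer to detect adduct mass.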

[9] = target: T1, ALK tyrosine kinase receptor; assay: Inhibition of ALK phosphorylation in human NCI-H3122 cells at 10 to 500 nM incubated for 24 hrs by western blot analysis; type: cell-based; settings: dose 10-500 nM
In short: (§1)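 H3122 cells were exposed for 24 h at 37 °C to 0, 10, 50, 200 or 500 nM, then lysed in RIPA buffer with protease/phosphatase inhibitors and 1 mM PMSF. Protein was BCA-normalized and run on SDS−PAGE to PVDF. Primary antibodies were applied overnight at 4 °C in 5% BSA/TBST, then HRP secondary (1/5000, 1 h). Detection was by chemiluminescence.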
Target sequence in this assay (Q9UM73 19-1620 limits assumed): as the sequence (Q9UM73 19-1620 limits assumed) above

[10] = target: T1, ALK tyrosine kinase receptor; assay: Inhibition of ALK in human NCI-H3122 cells assessed as decrease in phosphorylation of AKT at 10 to 500 nM incubated for 24 hrs by western blot analysis; type: cell-based; settings: dose 10-500 nM; in short: as §1
Target sequence in this assay (Q9UM73 19-1620 limits assumed): as above

[11] = target: T1, ALK tyrosine kinase receptor; assay: Inhibition of ALK in human NCI-H3122 cells assessed as decrease in STAT3 expression levels at 10 to 500 nM incubated for 24 hrs by western blot analysis; type: cell-based; settings: dose 10-500 nM; in short: as §1
Target sequence in this assay (Q9UM73 19-1620 limits assumed): as above

[12] = target: T1, ALK tyrosine kinase receptor; assay: Inhibition of ALK in human NCI-H3122 cells assessed as downregulation of AKT expression levels at 10 to 500 nM incubated for 24 hrs by western blot analysis; type: cell-based; settings: dose 10-500 nM; in short: as §1
Target sequence in this assay (Q9UM73 19-1620 limits assumed): as above

[13] = target: T1, ALK tyrosine kinase receptor; assay: Inhibition of ALK in human NCI-H3122 cells assessed as downregulation of STAT3 phosphorylation levels at 10 to 500 nM incubated for 24 hrs by western blot analysis; type: cell-based; settings: dose 10-500 nM; in short: as §1
[14] = Clearance in Sprague-Dawley rat at 1 mg/kg, iv measured upto 24 hrs by LC-MS/MS analysis; type: ADME, organism-based; settings: in vivo
In short: (§2)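 Male SD rats (200−220 g, n = 3 per group) received 1 mg/kg iv in 5% DMA/10% Solutol HS 15/85% saline, or 10 mg/kg orally in 0.5% CMC-Na. Jugular-vein blood was drawn to 24 h, and plasma was kept at −80 °C. Plasma levels were quantified by LC−MS/MS (LLOQ 1 ng/mL), and parameters were derived by noncompartmental analysis.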

[15] = Volume of distribution at steady state in Sprague-Dawley rat at 1 mg/kg, iv measured upto 24 hrs by LC-MS/MS analysis; type: ADME, organism-based; settings: in vivo, read-out: Vdss; in short: as §2
[16] = Tmax in Sprague-Dawley rat at […] measured upto 24 hrs by LC-MS/MS analysis; type: ADME, organism-based; settings: in vivo
[17] = Cmax in Sprague-Dawley rat at […] measured upto 24 hrs by LC-MS/MS analysis; type: ADME, organism-based; set-up: route intravenous, dose 1 mg/kg, time <=24; settings: in vivo
[18] = AUC (0 to infinity) in Sprague-Dawley rat at 10 mg/kg, po measured upto 24 hrs by LC-MS/MS analysis; type: ADME, organism-based; set-up: route oral, dose 10 mg/kg, time <=24; settings: in vivo; in short: as §2
[19] = Half life in Sprague-Dawley rat at 10 mg/kg, po measured upto 24 hrs by LC-MS/MS analysis; type: ADME, organism-based; settings: in vivo; in short: as §2
[20] = Oral bioavailability in Sprague-Dawley rat at 10 mg/kg measured upto 24 hrs by LC-MS/MS analysis; type: ADME, organism-based; settings: in vivo; in short: as §2
[21] = tested on: NCI-H3122; assay: Antitumor activity against human NCI-H3122 cells xenografted in Balb/c nude mouse assessed as tumor growth inhibition administered orally and measured every 3 days for 15 days by vernier caliper method; type: functional, cell-based; settings: time 15.0 day
In short: (§3)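 Female BALB/c nude mice, 6−7 weeks old and 18−22 g, were implanted sc with 5 × 10⁶ exponential-phase H3122 cells in 0.1 mL serum- and antibiotic-free medium. At 150−200 mm³ they were randomized (6 per group) and dosed orally once daily at 10, 20 or 50 mg/kg in 10% NMP/90% PEG300, with a vehicle group. Body weight and caliper tumor volume (a × b²/2) were recorded every 3 days. TGI versus vehicle was determined after 15 days.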

[22] = tested on: NCI-H3122; assay: Antitumor activity against human NCI-H3122 cells xenografted in Balb/c nude mouse assessed as tumor growth inhibition at 10 mg/kg/day, po and measured 15 days post treatment by vernier caliper method relative to control; type: functional; settings: 360 h, time 15 day, read-out: TGI; in short: as §3
[23] = tested on: NCI-H3122; assay: Antitumor activity against human NCI-H3122 cells xenografted in Balb/c nude mouse assessed as tumor growth inhibition at 20 mg/kg/day, po and measured 15 days post treatment by vernier caliper method relative to control; type: functional; settings: 360 h, time 15 day, read-out: TGI; in short: as §3
[24] = tested on: NCI-H3122; assay: Antitumor activity against human NCI-H3122 cells xenografted in Balb/c nude mouse assessed as tumor growth inhibition at 50 mg/kg/day, po and measured 15 days post treatment by vernier caliper method relative to control; type: functional; settings: 360 h, time 15 day, read-out: TGI; in short: as §3
[25] = Toxicity in Balb/c mouse xenografted with human NCI-H3122 cells assessed as change in body weight at 10 to 50 mg/kg/day, po and measured every 3 days for 15 days; type: organism-based; settings: in vivo, 360 h, dose 10-50 mg/kg/day, time 15 day; in short: as §3
[26] = tested on: ALK tyrosine kinase receptor (Homo sapiens), Q9UM73 [L1196M]; settings: Sf21, dose 200.0 nM, time 10.0 min
ALK tyrosine kinase receptor (Homo sapiens), Q9UM73 [L1196M], sequence (Q9UM73 whole entry L1196M, looked up, the tested form may be a part): as the sequence (Q9UM73 whole entry, the tested form may be a part) above, with L1196M counted along it

[27] = target: T1, ALK tyrosine kinase receptor; assay: Covalent inhibition of N-terminal GST tagged human ALK cytoplasmic domain (1058 to 1620 residues) expressed in Sf21 cells in presence of high ATP levels
Target sequence in this assay (Q9UM73 whole entry, the tested form may be a part): as the sequence (Q9UM73 whole entry, the tested form may be a part) above

IC50 [1]: 720 nM
inhibition [2]: Active
inhibition [3]: Active
SMILES: C=CC(=O)NCCCCCCCCNC(=O)CCN1CCC(c2cc(OC(C)C)c(Nc3ncc(Cl)c(Nc4ccccc4S(=O)(=O)C(C)C)n3)cc2C)CC1
Activity [4]: Non-Toxic

IC50 [1]: 610 nM
inhibition [2]: Active
inhibition [3]: Active
SMILES: C=CC(=O)NCCOCCOCCOCCNC(=O)CCN1CCC(c2cc(OC(C)C)c(Nc3ncc(Cl)c(Nc4ccccc4S(=O)(=O)C(C)C)n3)cc2C)CC1
Activity [4]: Non-Toxic

IC50 [5]: 13.2 nM
SMILES: CCC(=O)NCCOCCNC(=O)CCN1CCC(c2cc(OC(C)C)c(Nc3ncc(Cl)c(Nc4ccccc4S(=O)(=O)C(C)C)n3)cc2C)CC1

inhibition [2]: Active
inhibition [3]: Active
SMILES: C=CC(=O)NCCCCNC(=O)CCN1CCC(c2cc(OC(C)C)c(Nc3ncc(Cl)c(Nc4ccccc4S(=O)(=O)C(C)C)n3)cc2C)CC1

IC50 [1]: 150 nM
IC50 [5]: 0.5 nM
IC50 [6]: 875 nM
IC50 [7]: > 1000 nM
Activity [8]: 891 Da
inhibition [9]: Active
inhibition [10]: Active
inhibition [11]: Active
inhibition [12]: Active
inhibition [13]: Active
clearance [14]: 17 mL/min/kg
Vd [15]: 2.81 L/kg
Tmax [16]: 2.67 h
Cmax [17]: 157 ng/mL
AUC(0-inf) [18]: 859 ng·h/mL
half-life [19]: 2.89 h
bioavailability [20]: 12.1%
inhibition [2]: Active
inhibition [3]: Active
inhibition [26]: Active
IC50 [27]: 1.4 nM
SMILES: C=CC(=O)NCCOCCNC(=O)CCN1CCC(c2cc(OC(C)C)c(Nc3ncc(Cl)c(Nc4ccccc4S(=O)(=O)C(C)C)n3)cc2C)CC1
TGI [21]: Dose-dependent effect
inhibition in vivo at 10 mg/kg/day [22]: 39.7%
inhibition in vivo at 20 mg/kg/day [23]: 49.7%
inhibition in vivo at 50 mg/kg/day [24]: 62%
Activity [25]: Non-Toxic
Activity [4]: Non-Toxic

IC50 [1]: 1140 nM
inhibition [2]: Active
inhibition [3]: Active
SMILES: C=CC(=O)NCCCNC(=O)CCN1CCC(c2cc(OC(C)C)c(Nc3ncc(Cl)c(Nc4ccccc4S(=O)(=O)C(C)C)n3)cc2C)CC1
Activity [4]: Non-Toxic

IC50 [1]: 750 nM
inhibition [2]: Active
inhibition [3]: Active
SMILES: C=CC(=O)NCCCCCCNC(=O)CCN1CCC(c2cc(OC(C)C)c(Nc3ncc(Cl)c(Nc4ccccc4S(=O)(=O)C(C)C)n3)cc2C)CC1
Activity [4]: Non-Toxic

IC50 [1]: 1100 nM
inhibition [26]: Active
SMILES: Cc1cc(Nc2ncc(Cl)c(Nc3ccccc3S(=O)(=O)C(C)C)n2)c(OC(C)C)cc1C1CCNCC1 [CERITINIB]
inhibition in vivo at 20 mg/kg/day [23]: 34%

inhibition [2]: Active
inhibition [3]: Active
SMILES: C=CC(=O)NCCOCCOCCNC(=O)CCN1CCC(c2cc(OC(C)C)c(Nc3ncc(Cl)c(Nc4ccccc4S(=O)(=O)C(C)C)n3)cc2C)CC1
